# Sampled rows, rich in hits. Any-hit rate of the full collection: about 3%.
# NR3A LBD binder: modulates the human NR3A ligand-binding domain; Tm shift relative to glycine control, % at 25 µM; 2.5% of 340,000 active; NR3A LBD differential scanning fluorimetry, Tm shift; 0% = protein alone, 100% = glycine-bound protein;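 active = melting temperature shift of at least 10% of the positive control shift, at one fixed dose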
# GC-B act: GC-B (human) receptor activation. P20594. activation, % at 10 µM. 0.11% of 370,000 active. HEK293-GC-B cells, CNP EC30, cGMP TR-FRET; 0% at EC30 CNP, 100% saturating CNP. AID 1920062;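 active = activation at 10 µM reaching about 35% in either raw or pattern-adjusted values, limit read from the data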
# Target sequence (P20594 whole entry, looked up): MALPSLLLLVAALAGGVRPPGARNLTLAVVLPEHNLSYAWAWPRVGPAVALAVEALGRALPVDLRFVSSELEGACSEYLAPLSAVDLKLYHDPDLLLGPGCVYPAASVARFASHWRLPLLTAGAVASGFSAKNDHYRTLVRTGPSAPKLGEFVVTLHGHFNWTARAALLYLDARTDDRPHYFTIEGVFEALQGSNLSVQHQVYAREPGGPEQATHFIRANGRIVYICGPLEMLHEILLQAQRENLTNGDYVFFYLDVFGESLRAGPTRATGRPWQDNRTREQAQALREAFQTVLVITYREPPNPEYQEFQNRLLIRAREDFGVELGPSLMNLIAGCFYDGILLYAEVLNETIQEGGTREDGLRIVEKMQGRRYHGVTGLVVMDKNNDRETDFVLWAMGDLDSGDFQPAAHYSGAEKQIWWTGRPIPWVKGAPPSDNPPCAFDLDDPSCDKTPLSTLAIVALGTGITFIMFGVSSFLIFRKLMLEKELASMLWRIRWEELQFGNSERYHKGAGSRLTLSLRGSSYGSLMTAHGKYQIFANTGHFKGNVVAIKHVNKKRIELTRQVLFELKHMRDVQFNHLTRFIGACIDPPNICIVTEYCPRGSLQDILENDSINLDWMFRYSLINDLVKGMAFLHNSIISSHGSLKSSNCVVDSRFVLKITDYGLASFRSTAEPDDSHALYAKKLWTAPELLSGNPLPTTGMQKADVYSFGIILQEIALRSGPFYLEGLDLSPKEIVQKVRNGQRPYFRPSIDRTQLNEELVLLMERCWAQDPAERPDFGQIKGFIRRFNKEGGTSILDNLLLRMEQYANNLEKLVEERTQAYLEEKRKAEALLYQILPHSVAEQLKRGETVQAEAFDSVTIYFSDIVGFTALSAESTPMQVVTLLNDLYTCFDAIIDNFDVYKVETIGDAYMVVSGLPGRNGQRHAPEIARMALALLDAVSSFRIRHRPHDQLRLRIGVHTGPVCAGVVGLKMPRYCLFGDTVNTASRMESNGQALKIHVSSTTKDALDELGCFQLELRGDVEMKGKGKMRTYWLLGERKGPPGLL
# JMJD2C inh: human JMJD2C demethylase inhibition; 0.069% of 330,000 active; GST-JMJD2C(1-420) H3K9me3 demethylation, DELFIA europium; Q9H3R0; inhibition, % at 2.35 µM;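 active = more than half of a compound's replicate wells show inhibition beyond 50%, single wells judged on their own value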;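 also: signal counts dimethyl H3K9 product captured on neutravidin plate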
# GC-A act: GC-A (human) enzyme activation; P16066; HEK293 GC-A cells, cGMP TR-FRET, EC30 ANP; 0% at EC30 ANP, 100% saturating ANP; activation, % at 10 µM; 0.14% of 370,000 active; AID 1671463; in the data active = activation above about 40%
# Lipid droplet: hepatic lipid droplet formation modulation; AML12 mouse hepatocytes, oleate lipid droplets, BODIPY imaging; inhibition, % at 6.5 µM; 0.4% of 240,000 active;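 active = lipid droplet intensity inhibited by at least 50%, with more than 500 cells counted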
#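 Assay system: AML12 hepatocytes (mouse) / Also added: 100 µM oleic acid challenge / Times: overnight treatment with compound plus oleate / Detection: high-content imaging of BODIPY-stained droplets and DAPI nuclei / Evaluation: % inhibition of lipid droplet signal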
# aDG glyco up: increases alpha dystroglycan glycosylation | activation, % at 10 µM | Pro5-aDG cells, alpha-DG glycosylation AlphaScreen (IIH6); 0% Pro5, 100% B10-LARGE cell signal | AID 624168 | 0.22% of 360,000 active;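 active = activation of at least 8% versus controls, or a plate z-score of at least 8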;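 also: Pro5 are CHO cells carrying HIG-tagged alpha-DG that lacks glycosylation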
# Hits are given with their value; . = inactive; / = no result shown.
SMILES,NR3A LBD binder,GC-B act,JMJD2C inh,GC-A act,Lipid droplet,aDG glyco up
O=C(O)c1cccnc1SCC(=O)C12CC3CC(CC(C3)C1)C2,.,.,.,.,.,.
Cc1noc(C)c1S(=O)(=O)N(C)C[C@H]1Oc2c(NC(=O)Nc3ccccc3)cccc2C(=O)N([C@H](C)CO)C[C@@H]1C,.,.,.,.,/,.
O=C(CSc1nnc(Cn2nnc3ccccc32)o1)Nc1cccc(Cl)c1,.,.,.,.,/,.
CCOCCn1c(=NC(=O)c2cc(Cl)sc2Cl)sc2cc(S(N)(=O)=O)ccc21,/,/,.,/,.,/
Nc1nc(NCc2ccco2)nc(Nc2ccccc2)c1[N+](=O)[O-],.,.,.,.,.,.
COC(=O)[C@H](C(C)C)N1CCc2nnn(CC3CCCCC3)c2-c2ccccc2S1(=O)=O,/,.,/,.,/,/
COc1ccc(CCN=C(N)NS(=O)(=O)c2ccc3ccccc3c2)cc1,18.0,.,.,.,.,.
CCOC(=O)C(C(=O)N1CCOCC1)C1CCCCC1 (stereo not drawn),.,.,.,.,.,.
Cc1cc(Cl)c(OCCOCCN2CCC(C)CC2)c(Br)c1,17,.,.,.,.,.
C[C@@H]1ON(C)[C@H]2C[C@H]3c4[nH]c5ccccc5c4CCN3C(=O)[C@@H]12,/,.,/,.,/,.
COc1ccc(/C(N)=N/OC(=O)c2c(-c3ccccc3Cl)noc2C)cc1OC,18,.,.,.,.,.
OCCNCCCCOc1cccc(Br)c1,.,.,.,.,.,.
COc1cccc(Nc2nc(-c3sc(C)nc3C)cs2)c1,12,.,.,.,.,.
CCCc1nn(C)c(C(=O)Nc2ccc3ccccc3c2)c1Cl,17,.,.,.,.,.
C=CCNC(=O)c1ccc(-c2nc(-c3ccc(Cl)cc3Cl)cs2)cc1,.,.,.,.,.,.
Oc1ccc(N=Nc2ccc3ccccc3c2)cc1,24,.,.,.,.,.
CCCCCCn1c(-c2ccco2)nc2oc3cc(OC)ccc3c(=O)c2c1=O,32.7,.,.,.,.,.
N=C1/C(=C/c2ccc(-c3cccc(C(=O)O)c3)o2)C(=O)N=C2SC=C(c3ccccc3)N12,.,.,.,.,.,.
CCOc1ccc(C(=O)CCC(=O)N(CC)CC(=O)NCc2ccc(Cl)cc2)cc1,13.1,.,.,.,.,.
CCn1c2ccccc2c2cc(NC(=O)c3ccc(C)c([N+](=O)[O-])c3)ccc21,.,.,.,.,.,.
Cc1ccc(C(=O)Nc2ccc(Nc3ccccc3)cc2)cc1C,.,.,.,.,/,.
COc1cccc(C(=O)Nc2ccc3c(C)cc(=O)oc3c2)c1,.,.,.,.,.,.
CC(=O)Nc1ccc(/C=C/c2nc3ccccc3o2)cc1,.,.,.,.,/,.
CN(c1ccc(OCC(=O)N2CCCCC2)cc1)S(=O)(=O)c1cccs1,.,.,64,.,/,.
O=C1c2ccccc2C(=O)N1/N=C/c1ccc(O)c(O)c1,19,.,.,.,.,.
SMILES,NR3A LBD binder,GC-B act,JMJD2C inh,GC-A act,Lipid droplet,aDG glyco up
Cc1ccsc1C(=O)OCc1nc2ccccc2c(=O)[nH]1,.,.,103.0,.,.,.
O=C(NC(Cc1ccccc1)C(=O)O)/C(=C/c1ccccc1)NC(=O)c1ccccc1 (stereo not drawn),14,.,.,.,.,.
Cc1noc(C)c1S(=O)(=O)N(C)C[C@H]1Oc2c(NC(=O)Nc3ccc(C(F)(F)F)cc3)cccc2C(=O)N([C@H](C)CO)C[C@@H]1C,11,.,.,.,/,.
C=CCNCCCCOc1cccc(Br)c1,27.9,.,.,.,.,.
OCC1SC(O)C(O)C(O)C1O (stereo not drawn),/,.,/,.,/,/
Cc1cccc(OCC(=O)Nc2cccc(O)c2)c1,.,.,.,.,.,.
O=C(Nc1ccc(OC(F)F)c(Cl)c1)Nc1ccc2c(c1)OCO2,35.2,.,.,.,.,.
Cn1nc(C(C)(C)C)cc1C(=O)NCc1ccc(N2CCCC2=O)cc1,.,.,.,.,.,4.7
CCN(CC)C(=O)C1=C(C)N(Cc2ccc(C(C)(C)C)cc2)C(=O)C(CC(=O)NCC2CCCCC2)C1 (stereo not drawn),/,.,/,.,/,.
COc1ccc(OC)c(S(=O)(=O)Nc2ccc(C(C)=O)cc2)c1,11,.,.,.,/,.
CCOC(=O)[C@H]1[C@H]2COc3ccc(OC)cc3[C@@H]2N2C(=O)c3ccccc3NC(=O)[C@@]12C,.,.,.,.,/,.
COc1ccccc1NC(=O)c1cc(S(=O)(=O)N2CCOCC2)ccc1Cl,.,.,.,.,.,.
COC(=O)[C@]12C[C@H](CC(=O)NCCc3ccccc3OC)C(=O)N(CCc3ccc(OC)c(OC)c3)C1=C[C@H](COCc1ccccc1)O[C@@H]2C,/,.,/,.,/,/
NC(=S)N/N=C/c1ccc(C23CC4CC(CC(C4)C2)C3)cc1,10,/,.,/,/,/
Cc1cccc(C(=O)Nc2nnc(SCC(=O)Nc3ccc4c(c3)oc3ccccc34)s2)c1,75.7,.,.,.,.,.
C=Cc1c(C)c2cc3[nH]c(cc4nc(cc5nc(cc1[nH]2)C(C)=C5CCC(=O)O)C(CCC(=O)O)=C4C)c(C)c3C=C,.,.,.,.,/,73.0
COc1cccc(C(=O)Nc2cccc(-c3nnc(-c4ccccc4)o3)c2)c1,.,.,.,.,/,.
COc1ccc(C(=O)Nc2ccncc2)cc1S(=O)(=O)N1CCOCC1,.,.,.,.,/,.
Oc1ccc(-c2nccc(-c3ccc(Br)cc3)n2)cc1,37,.,.,.,.,.
C/C(=N\Nc1cc(-c2ccccc2)nc(-c2ccccc2)n1)c1ccc(O)c(C)c1,28,.,.,.,.,.
COc1ccc(-c2coc(CCC(=O)N3CCN(c4cc(C)ccc4C)CC3)n2)cc1,.,.,/,.,/,.
N#CC1=C(SCC(=O)NC2CC2)NC(=O)C(C#N)C12CCCCC2 (stereo not drawn),.,.,.,.,/,.
CC(=O)Nc1ccc(NC(=O)/C=C/c2ccc(Cl)cc2)cc1,12.8,.,.,.,.,.
CNc1ccc(/C=C/C(=O)c2ccc3c(c2)OCCO3)cc1[N+](=O)[O-],.,.,.,.,.,.
CCCCOc1ccc(/C=N/NC(=O)c2csc(C)c2C)cc1,28.1,.,.,.,.,.
COC(=O)[C@]12C[C@H](CC(=O)N3CCOCC3)C(=O)N(Cc3ccco3)C1=C[C@H](C(C)C)O[C@@H]2C1CC1,/,.,/,.,/,/

# High-throughput results as filed in PubChem BioAssay.
